Results taken from PMC11671551 (Cancer Chemotherapy and Pharmacology, 2024).
Read-outs that look alike come from different tables or passages of the source.

Tests used:
[1] = assay type: in vivo, human; conditions: for Serum concentration, mean: trough
Summary of the method: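 mRCC patients recruited prospectively (March 2020–January 2022) on oral sunitinib, 2 weeks on/1 week off, with physician-set dose. Blood (5 mL) was drawn at outpatient visits 7–14 days into each cycle, 24 h post-dose or just before the next dose. It was spun at 1,500 ×g, 4 °C, 10 min, and the serum stored at -25 °C. Parent drug, N-desethyl and N-oxide were quantified by LC-MS/MS (LLOQ 2.5, 2.5, 0.1 ng/mL). Concentration/dose ratios were correlated with treatment duration by Pearson.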

[2] = population pharmacokinetic analysis, patient weighing 100 kg; cited from earlier work
[3] = Adverse events in mRCC patients receiving long-term sunitinib; assay type: in vivo, human
[4] = Pt1, maintenance dose 25 mg, 421–630 days after initiation
[5] = Pt1, maintenance dose 25 mg, 631–840 days after initiation
[6] = Pt1, maintenance dose 25 mg, 841–1050 days after initiation
[7] = Pt1, maintenance dose 25 mg, 1051–1260 days after initiation
[8] = Pt1, maintenance dose 25 mg, 1261–1470 days after initiation
[9] = Pt2, maintenance dose 25 mg, 631–840 days after initiation
[10] = Pt2, maintenance dose 25 mg, 841–1050 days after initiation
[11] = Pt3, maintenance dose 25 mg, 1051–1260 days after initiation
[12] = Pt3, maintenance dose 25 mg, 1261–1470 days after initiation
[13] = Pt3, maintenance dose 25 mg, 1471–1680 days after initiation
[14] = Pt3, maintenance dose 25 mg, 1681–1890 days after initiation
[15] = Pt4, maintenance dose 25 mg, 1891–2100 days after initiation
[16] = Pt5, maintenance dose 37.5 mg, 1261–1470 days after initiation
[17] = Pt5, maintenance dose 37.5 mg, 1471–1680 days after initiation
[18] = Pt5, maintenance dose 37.5 mg, 1681–1890 days after initiation
[19] = Pt6, maintenance dose 50 mg, 0–210 days after initiation
[20] = Pt6, maintenance dose 50 mg, 211–420 days after initiation
[21] = Pt6, maintenance dose 50 mg, 421–630 days after initiation
[22] = Pt7, maintenance dose 25 mg, 0–210 days after initiation
[23] = after follow-up, sunitinib C/D decreased group (n=3)
[24] = after follow-up, sunitinib C/D non-decreased group (n=4)
[25] = baseline, sunitinib C/D decreased group (n=3)
[26] = baseline, sunitinib C/D non-decreased group (n=4)
[27] = sunitinib C/D decreased group (n=3)
[28] = sunitinib C/D non-decreased group (n=4)

| Structure (SMILES) | Pearson's correlation coefficient r between C/D ratio and treatment duration ([1]; Pt1) | Serum concentration, mean [1, 4] | Serum concentration, mean [1, 5] | Serum concentration, mean [1, 6] | Serum concentration, mean [1, 7] | Serum concentration, mean [1, 8] | Pearson's correlation coefficient r between C/D ratio and treatment duration ([1]; Pt2) | Serum concentration, mean [1, 9] | Serum concentration, mean [1, 10] | Serum concentration, mean [1, 11] | Serum concentration, mean [1, 12] | Serum concentration, mean [1, 13] | Serum concentration, mean [1, 14] | Serum concentration, mean [1, 15] | Serum concentration, mean [1, 16] | Serum concentration, mean [1, 17] | Serum concentration, mean [1, 18] | Serum concentration, mean [1, 19] | Serum concentration, mean [1, 20] | Serum concentration, mean [1, 21] | also measured |
| --- | --- | --- | --- | --- | --- | --- | --- | --- | --- | --- | --- | --- | --- | --- | --- | --- | --- | --- | --- | --- | --- |
| CCNCCNC(=O)c1c(C)[nH]c(/C=C2\C(=O)Nc3ccc(F)cc32)c1C [N-desethyl sunitinib] | -0.282 | 9.0 ng/mL | 11.0 ng/mL | 10.4 ng/mL | 9.6 ng/mL | 6.9 ng/mL | -0.500 | 22.7 ng/mL | 20.9 ng/mL | 13.2 ng/mL | 12.5 ng/mL | 15.5 ng/mL | 14.6 ng/mL | 11.0 ng/mL | 12.6 ng/mL | 12.1 ng/mL | 14.7 ng/mL | 30.4 ng/mL | 27.7 ng/mL | 30.4 ng/mL | Serum concentration, mean [1, 22]: 17.8 ng/mL; N-desethyl sunitinib/sunitinib concentration ratio, median (min–max) [1, 23]: 0.29 (0.26–0.63); N-desethyl sunitinib/sunitinib concentration ratio, median (min–max) [1, 24]: 0.30 (0.16–0.54); N-desethyl sunitinib/sunitinib concentration ratio, median (min–max) [1, 25]: 0.28 (0.23–0.46); N-desethyl sunitinib/sunitinib concentration ratio, median (min–max) [1, 26]: 0.30 (0.19–0.44) |
| CC[N+]([O-])(CC)CCNC(=O)c1c(C)[nH]c(/C=C2\C(=O)Nc3ccc(F)cc32)c1C [Sunitinib N-oxide, sunitinib N-oxide] | -0.756 | 0.68 ng/mL | 0.59 ng/mL | 0.40 ng/mL | 0.29 ng/mL | 0.10 ng/mL | -0.838 | 1.10 ng/mL | 0.71 ng/mL | 0.99 ng/mL | 0.58 ng/mL | 0.53 ng/mL | 0.32 ng/mL | 1.35 ng/mL | 0.56 ng/mL | 0.57 ng/mL | 0.36 ng/mL | 0.56 ng/mL | 0.55 ng/mL | 0.17 ng/mL | Pearson's correlation coefficient r between C/D ratio and treatment duration ([1]; Pt6): -0.752; Serum concentration, mean [1, 22]: 0.24 ng/mL; Sunitinib N-oxide/sunitinib concentration ratio, median (min–max) [1, 23]: 0.004 (0.004–0.009); Sunitinib N-oxide/sunitinib concentration ratio, median (min–max) [1, 24]: 0.006 (0.004–0.029); Sunitinib N-oxide/sunitinib concentration ratio, median (min–max) [1, 25]: 0.013 (0.010–0.021); Sunitinib N-oxide/sunitinib concentration ratio, median (min–max) [1, 26]: 0.016 (0.014–0.026) |
| CCN(CC)CCNC(=O)c1c(C)[nH]c(/C=C2\C(=O)Nc3ccc(F)cc32)c1C [Sunitinib, sunitinib, reference compound] | -0.608 | 44.0 ng/mL | 48.3 ng/mL | 41.2 ng/mL | 33.1 ng/mL | 26.2 ng/mL | -0.555 | 86.7 ng/mL | 73.5 ng/mL | 59.5 ng/mL | 54.9 ng/mL | 64.1 ng/mL | 54.1 ng/mL | 54.5 ng/mL | 42.2 ng/mL | 44.7 ng/mL | 39.4 ng/mL | 71.0 ng/mL | 65.8 ng/mL | 37.5 ng/mL | Maximum variation in Vd/F [2]: 14%; Patients with grade 2 or higher anorexia ([3]; all 7 patients, five patients): 71.4%; Patients with anorexia (any grade) ([3]; all 7 patients, six patients): 85.7%; Anorexia Grade 0, number of patients [3, 27]: 1 n; Anorexia Grade 1, number of patients [3, 27]: 0 n; Anorexia Grade 2, number of patients [3, 27]: 1 n; Anorexia Grade 3, number of patients [3, 27]: 1 n; Diarrhea Grade 0, number of patients [3, 27]: 2 n; Diarrhea Grade 1, number of patients [3, 27]: 1 n; Anorexia Grade 0, number of patients [3, 28]: 0 n; Anorexia Grade 1, number of patients [3, 28]: 1 n; Anorexia Grade 2, number of patients [3, 28]: 2 n; Anorexia Grade 3, number of patients [3, 28]: 1 n; Diarrhea Grade 0, number of patients [3, 28]: 2 n; Diarrhea Grade 1, number of patients [3, 28]: 2 n; Pearson's correlation coefficient r between C/D ratio and treatment duration ([1]; Pt6): -0.590; Serum concentration, mean [1, 22]: 31.1 ng/mL |
